Calls of active or inactive are those of the source. The rule behind the calls is not given here.
Tests used:
[1] = target: T1, DNA-binding transcriptional activator DevR/DosR (Mycobacterium tuberculosis, UniProt P9WMF9); assay: Inhibition of Mycobacterium tuberculosis phosphorylated DevR binding to fdxA promoter DNA after 10 mins by EMSA
How it was run: (§1)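 N-terminal GST-tagged DevR was phosphorylated with acetyl phosphate; DevR~P (1 μM final) was preincubated 10 min at 30 °C with or without compound. ~2 ng 32P end-labelled fdxA promoter PCR probe was added and incubated 30 min on ice in binding buffer. Complexes resolved by gel electrophoresis.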

[2] = target: T1, DNA-binding transcriptional activator DevR/DosR; assay: Inhibition of DevR region-dependent Rv3134c promoter activity in Mycobacterium tuberculosis H37Rv after 48 hrs by GFP reporter gene assay
How it was run: (§2)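 H37Rv carrying DevR-regulated promoter-gfp plasmids, grown in Dubos/Tween/ADC medium to OD595 ~0.4 and diluted to OD ~0.05. Exposed to 2-fold serial compound dilutions from DMSO stocks for 48 h at 37 °C. Fluorescence corrected for vector and compound background. Percent inhibition = [1 - RFUcompound/RFUDMSO] × 100; mean ± SD of three experiments, each in triplicate wells.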

[3] = target: DNA-binding transcriptional activator DevR/DosR (Mycobacterium tuberculosis) (UniProt P9WMF9); assay: Inhibition of Mycobacterium tuberculosis phosphorylated DevR binding to fdxA promoter DNA at 500 uM after 10 mins by EMSA; how it was run: as §1
[4] = target: DNA-binding transcriptional activator DevR/DosR (Mycobacterium tuberculosis) (UniProt P9WMF9); assay: Inhibition of DevR region-dependent Rv3134c promoter activity in Mycobacterium tuberculosis H37Rv at 250 uM after 48 hrs by GFP reporter gene assay; how it was run: as §2
[5] = test system: Mycobacterium tuberculosis; assay: Inhibition of constitutive sigA promoter activity in Mycobacterium tuberculosis H37Rv; format: functional, organism-based
How it was run: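 Strains carrying Rv3134c or sigA promoter-gfp were grown in 7H9/Tween/ADC to OD595 ~0.40. Washed twice with PBS, resuspended in PBS (starved) or medium, and diluted to OD595 ~0.02. 1 mL aliquots incubated; 200 μL samples taken weekly to measure GFP fluorescence.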

[6] = target: DNA-binding transcriptional activator DevR/DosR (Mycobacterium tuberculosis) (UniProt P9WMF9); assay: Inhibition of Mycobacterium tuberculosis phosphorylated DevR binding to fdxA promoter DNA at 250 uM after 10 mins by EMSA; how it was run: as §1
[7] = test system: Mycobacterium tuberculosis; assay: Antimycobacterial activity against 30 day old non-replicating dormant cultures of Mycobacterium tuberculosis H37Rv assessed as revival of bacterial viability exposed for 11 days measured after 30 days post exposure by resazurin reduction assay; format: functional, organism-based
How it was run: (§3)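 Hypoxic cultures were pelleted at 11000g at the end of exposure (30 days if compound was given on day 0, 41 days if given on day 30). Washed and resuspended in 4 mL 7H9 with 5% OADC and 0.1% Tween-80. Grown aerobically at 190 rpm, 37 °C. Aliquots taken every 5 days; recovery read by resazurin reduction and OD595, scored 1-40 with day 0 = 1.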

[8] = test system: Mycobacterium tuberculosis; assay: Antimycobacterial activity against 30 day old non-replicating dormant cultures of Mycobacterium tuberculosis H37Rv assessed as reduction of bacterial viability measured after 11 days by resazurin reduction assay; format: functional, organism-based
How it was run: (§4)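 H37Rv grown in Dubos medium to OD595 ~0.4, diluted to OD595 0.003; 2 mL aliquots held static in sealed 4 mL tubes for 30 days until hypoxic. Compounds added to these dormant cultures for a further 11 days. Metronidazole and isoniazid were controls. Read by CFU plating of aliquots, then resazurin 0.02% plus Tween-80 20% injected, overnight incubation, resazurin reduction (HyRRA).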

[9] = target: T1, DNA-binding transcriptional activator DevR/DosR; assay: Inhibition of DevR region-dependent narK2 promoter activity in Mycobacterium tuberculosis H37Rv after 48 hrs by GFP reporter gene assay; how it was run: as §2
[10] = test system: Mycobacterium tuberculosis; assay: Antimycobacterial activity against 30 day old non-replicating dormant cultures of Mycobacterium tuberculosis H37Rv assessed as reduction of bacterial viability at 131 ug/mL measured after 11 days by resazurin reduction assay; format: functional, organism-based; how it was run: as §4
[11] = target: T1, DNA-binding transcriptional activator DevR/DosR; assay: Inhibition of DevR region-dependent hspX promoter activity in Mycobacterium tuberculosis H37Rv after 48 hrs by GFP reporter gene assay; how it was run: as §2
[12] = test system: Mycobacterium tuberculosis; assay: Antimycobacterial activity against nutrient starvation-induced dormant Mycobacterium tuberculosis H37Rv expressing Rv3134c/sigA promoter driven GFP reporter genes; format: functional, organism-based
[13] = test system: Mycobacterium tuberculosis; assay: Antimycobacterial activity against 30 day old non-replicating dormant cultures of Mycobacterium tuberculosis H37Rv assessed as revival of bacterial viability at 131 ug/mL exposed for 11 days measured after 30 days post exposure by resazurin reduction assay; format: functional, organism-based; how it was run: as §3
[14] = target: DNA-binding transcriptional activator DevR/DosR (Mycobacterium tuberculosis) (UniProt P9WMF9); assay: Inhibition of Mycobacterium tuberculosis phosphorylated DevR binding to fdxA promoter DNA added after DevR phosphorylation by EMSA
[15] = test system: Mycobacterium tuberculosis; assay: Antimycobacterial activity against aerobic Mycobacterium tuberculosis H37Rv by resazurin reduction based REMA assay; format: functional, organism-based
How it was run: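 Aerobic H37Rv exposed to compounds in triplicate cultures for 7 days. Then 0.02% resazurin and 20% Tween-80 added; after 48 h, blue-to-pink colour change read, with fluorescence at excitation 530 nm, emission 590 nm.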

[16] = test system: Mycobacterium tuberculosis; assay: Antimycobacterial activity against hypoxic dormant cultures of Mycobacterium tuberculosis H37Rv assessed as reduction of bacterial viability at 131 ug/mL administered on day 0 into hypoxic tubes measured after 30 days by resazurin reduction assay; format: functional
How it was run: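 H37Rv in Dubos medium at OD595 0.003; 2 mL aliquots in sealed 4 mL tubes held static, compound injected on day 0. Incubated until methylene blue decolorized (anaerobiosis, ~30 days). CFU plating of aliquots, then resazurin 0.02% and Tween-80 20% injected, overnight incubation, viability by resazurin reduction (HyRRA). DMSO control matched.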

[17] = target: DNA-binding protein HupB (Mycobacterium tuberculosis (strain ATCC 25177 / H37Ra)) (UniProt A5U6Z7); assay: Inhibition of Mycobacterium tuberculosis HupB binding to fdxA promoter DNA at 500 uM by EMSA
How it was run: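 Purified HupB protein incubated with compound, then ~2 ng 32P-labelled fdxA promoter probe added for 30 min on ice in binding buffer. Complexes resolved by gel shift electrophoresis against positive and negative controls.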

[18] = target: DNA-binding transcriptional activator DevR/DosR (Mycobacterium tuberculosis) (UniProt P9WMF9); assay: Inhibition of Mycobacterium tuberculosis phosphorylated DevR binding to fdxA promoter DNA added before DevR phosphorylation by EMSA
[19] = test system: Mycobacterium tuberculosis; assay: Antimycobacterial activity against hypoxic dormant cultures of Mycobacterium tuberculosis H37Rv assessed as revival of bacterial viability at 131 ug/mL administered on day 0 into hypoxic tubes measured after 30 days under hypoxic conditions by resazurin reduction assay; format: functional, organism-based; how it was run: as §3

Chain of DNA-binding transcriptional activator DevR/DosR (Mycobacterium tuberculosis) (P9WMF9 whole entry): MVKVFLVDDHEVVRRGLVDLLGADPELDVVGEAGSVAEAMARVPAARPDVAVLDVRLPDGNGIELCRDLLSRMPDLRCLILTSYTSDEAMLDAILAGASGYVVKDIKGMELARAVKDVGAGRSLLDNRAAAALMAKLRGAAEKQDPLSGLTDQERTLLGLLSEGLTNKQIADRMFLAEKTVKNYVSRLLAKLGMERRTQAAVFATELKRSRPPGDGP
T1 sequence (P9WMF9 whole entry): as above
Chain of DNA-binding protein HupB (Mycobacterium tuberculosis (strain ATCC 25177 / H37Ra)) (A5U6Z7 whole entry): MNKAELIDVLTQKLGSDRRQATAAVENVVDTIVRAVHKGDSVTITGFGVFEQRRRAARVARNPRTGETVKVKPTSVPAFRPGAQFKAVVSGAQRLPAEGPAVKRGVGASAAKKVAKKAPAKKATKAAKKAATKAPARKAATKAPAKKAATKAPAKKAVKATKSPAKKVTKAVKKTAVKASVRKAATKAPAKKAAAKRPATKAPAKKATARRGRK

SMILES | IC50 [1] | IC50 [2] | IC50 ([1]; read-out: IC50 (converted)) [µM] | inhibition [4] [%] | Activity [5] | IC50 ([2]; read-out: IC50 (converted)) [µM] | further results
COC(=O)c1ccc(Cl)c(NC(=O)c2ccc(CN3CCOCC3)cc2)c1 | Not Active | Not Active |  |  |  |  | 
COc1cc(C(=O)NCC(=O)NN)cc(OC)c1OC | Not Active | Not Active |  |  |  |  | 
C=CCc1cc(/C=C2\NC(=O)N(c3ccccc3F)C2=O)cc(OCC)c1O |  |  | 259 | 30 | Active | 311 | inhibition [3]: 100%
COc1cc(NC(=O)c2cc3ccccc3o2)ccc1NC(=O)c1ccccc1Cl |  |  | 200 | 30 | Active | 300 | Activity [6]: Active
Nc1nc2c(nc(Br)n2[C@H]2O[C@H](CO)[C@@H](O)[C@@H]2O)c(=O)[nH]1 | Not Active | Not Active |  |  |  |  | 
O=C(NCc1ccccc1)c1ccccc1NS(=O)(=O)c1ccc2c(c1)OCCO2 | Not Active | Not Active |  |  |  |  | 
Cc1ncc([N+](=O)[O-])n1CCO |  |  |  |  |  |  | Activity [7]: Active; Activity [8]: Active
COc1cc(Br)cc(/C=C2/SC(Nc3cccc(C(=O)O)c3)=NC2=O)c1O | Not Active | Not Active |  |  |  |  | 
Cc1cc(=O)[nH]c2sc(C(=O)c3ccc(Br)cc3)c(N)c12 | Not Active | Not Active |  |  |  |  | 
O=c1[nH]cc(/N=C/c2cc([N+](=O)[O-])ccc2O)c(=O)[nH]1 | Not Active | Not Active |  |  |  |  | 
NNC(=O)c1ccncc1 |  |  |  |  |  |  | Activity [7]: inactive; Activity [8]: inactive
COc1cc(NC(=O)CCc2ccc(OCc3ccc(Cl)cc3)c(OC)c2)c(OC)cc1Cl |  |  | 295 | 50 | Active | 249 | Activity [6]: Active
COc1cc(NC(=O)c2ccc(-c3cc4ccccc4oc3=O)cc2)ccc1NC(=O)c1ccccc1Cl |  |  | < 49.9 | 50 | inactive | 125 | IC50 [9]: < 125 µM; Activity [10]: inactive; IC50 [11]: < 125 µM; Activity [12]: inactive; Activity [6]: Active; Activity [13]: inactive; Activity [14]: Active; Activity [15]: inactive; Activity [16]: >99%; Activity [17]: inactive; Activity [18]: Active; Activity [19]: Active

— ChEMBL document CHEMBL1154621, “Structure-based design of DevR inhibitor active against nonreplicating Mycobacterium tuberculosis” (J Med Chem, 2009)
